Data published in ChEMBL document CHEMBL1155527 (J Med Chem, 2010).
≈ marks a conversion by molar mass, not a printed value.

Key:
CYP2C9 = CYP2C9 (Homo sapiens, UniProt P11712); experiment: Inhibition of CYP2C9 at 3 uM by Gentest method; type: ADME
[1] = target: T1, 5-hydroxytryptamine receptor 3A (Homo sapiens, UniProt P46098); experiment: Antagonist activity at human 5HT3A receptor expressed in HEK293 cells by FLIPR assay
T1 sequence (P46098 whole entry): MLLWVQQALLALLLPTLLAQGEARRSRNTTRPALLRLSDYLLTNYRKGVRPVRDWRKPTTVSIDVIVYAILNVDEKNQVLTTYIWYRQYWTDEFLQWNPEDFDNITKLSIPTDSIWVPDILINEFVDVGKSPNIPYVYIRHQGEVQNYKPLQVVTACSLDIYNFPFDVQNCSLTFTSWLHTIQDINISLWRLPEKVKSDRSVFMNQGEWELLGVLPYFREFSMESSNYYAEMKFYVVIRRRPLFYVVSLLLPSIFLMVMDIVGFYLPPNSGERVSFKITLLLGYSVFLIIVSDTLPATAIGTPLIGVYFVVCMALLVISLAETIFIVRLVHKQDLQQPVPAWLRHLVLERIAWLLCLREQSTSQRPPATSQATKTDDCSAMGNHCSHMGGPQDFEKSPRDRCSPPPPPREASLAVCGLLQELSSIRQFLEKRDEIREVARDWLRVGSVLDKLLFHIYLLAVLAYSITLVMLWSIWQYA

CYP3A4 [2] = experiment: Metabolic stability assessed as compound remaining after 1 hr in presence of human CYP3A4; type: ADME; details: read-out: Stability
[3] = target: Neuronal acetylcholine receptor subunit alpha-7 (Rattus norvegicus, UniProt Q05941); experiment: Agonist activity at rat alpha7 nAChR expressed in rat GH4C1 cells assessed as calcium flux by FLIPR; type: functional, cell-based, GH4-C1
Sequence of Neuronal acetylcholine receptor subunit alpha-7 (Q05941 whole entry): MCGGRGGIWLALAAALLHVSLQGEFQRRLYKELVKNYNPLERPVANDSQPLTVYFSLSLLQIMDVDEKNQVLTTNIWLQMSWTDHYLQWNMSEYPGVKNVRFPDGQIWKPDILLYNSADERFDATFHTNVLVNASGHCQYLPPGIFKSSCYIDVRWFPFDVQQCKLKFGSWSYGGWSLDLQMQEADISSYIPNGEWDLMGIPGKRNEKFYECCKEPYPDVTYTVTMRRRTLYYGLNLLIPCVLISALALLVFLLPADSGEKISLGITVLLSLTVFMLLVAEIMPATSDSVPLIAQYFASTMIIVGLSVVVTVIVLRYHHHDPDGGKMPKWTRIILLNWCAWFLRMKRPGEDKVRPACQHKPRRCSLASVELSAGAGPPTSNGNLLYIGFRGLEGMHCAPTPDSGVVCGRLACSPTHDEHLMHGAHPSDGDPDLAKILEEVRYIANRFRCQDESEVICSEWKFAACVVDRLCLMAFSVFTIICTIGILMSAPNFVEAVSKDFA
Procedure, shortened: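 Cells were loaded 40 min at 37 °C with 4 μM Fluo-4-AM in HBSS-HEPES pH 7.4 with probenecid. FLIPR Ca2+ flux was read for ~10 min after compound addition. MAX-MIN was normalized to positive control and fitted to a variable-slope sigmoid. Triplicate points from a single experiment.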

[4] = Selectivity ratio of EC50 for human alpha3 nAChR to EC50 for rat alpha7 nAChR
[5] = Selectivity ratio of EC50 for human alpha1 nAChR to EC50 for rat alpha7 nAChR
CYP3A4 [6] = target: CYP3A4 (Homo sapiens, UniProt P08684); experiment: Inhibition of CYP3A4 at 3 uM by Gentest method; type: ADME
Sequence of CYP3A4 (Homo sapiens, UniProt P08684) (P08684 whole entry): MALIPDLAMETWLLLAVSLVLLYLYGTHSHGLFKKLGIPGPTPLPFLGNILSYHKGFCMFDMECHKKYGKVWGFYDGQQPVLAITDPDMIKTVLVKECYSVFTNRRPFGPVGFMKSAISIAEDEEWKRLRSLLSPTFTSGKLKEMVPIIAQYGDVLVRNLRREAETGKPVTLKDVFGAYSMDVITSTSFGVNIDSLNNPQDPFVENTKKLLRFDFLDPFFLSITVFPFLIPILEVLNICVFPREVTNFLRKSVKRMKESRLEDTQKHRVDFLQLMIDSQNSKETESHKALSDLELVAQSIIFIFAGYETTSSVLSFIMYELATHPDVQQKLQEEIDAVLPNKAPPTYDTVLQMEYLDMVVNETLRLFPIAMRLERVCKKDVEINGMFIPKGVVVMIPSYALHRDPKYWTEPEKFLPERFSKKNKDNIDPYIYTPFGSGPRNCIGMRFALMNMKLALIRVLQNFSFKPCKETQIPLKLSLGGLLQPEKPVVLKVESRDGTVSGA

[7] = Solubility in ammonium acetate buffer at pH 7.4 by pseudothermodynamic equilibrium assay; type: physicochemical
CYP2D6 = CYP2D6 (Homo sapiens, UniProt P10635); experiment: Inhibition of CYP2D6 at 3 uM by Gentest method; type: ADME
Sequence of CYP2D6 (P10635 whole entry): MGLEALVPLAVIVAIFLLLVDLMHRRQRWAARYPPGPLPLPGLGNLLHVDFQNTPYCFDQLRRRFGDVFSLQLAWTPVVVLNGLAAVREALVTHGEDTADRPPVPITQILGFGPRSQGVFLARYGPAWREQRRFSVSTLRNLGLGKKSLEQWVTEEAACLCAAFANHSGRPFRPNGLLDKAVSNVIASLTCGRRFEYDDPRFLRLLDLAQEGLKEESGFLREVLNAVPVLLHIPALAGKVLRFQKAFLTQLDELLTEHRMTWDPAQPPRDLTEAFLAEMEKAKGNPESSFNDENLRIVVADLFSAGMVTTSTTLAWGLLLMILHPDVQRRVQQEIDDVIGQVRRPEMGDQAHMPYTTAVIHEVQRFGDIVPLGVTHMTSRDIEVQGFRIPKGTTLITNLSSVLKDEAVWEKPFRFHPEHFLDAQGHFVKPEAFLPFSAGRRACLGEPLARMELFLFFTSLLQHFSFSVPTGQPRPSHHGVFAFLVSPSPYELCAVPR

[8] = Intrinsic clearance in rat liver microsomes by LC-MS/MS analysis; type: ADME, Microsome
Procedure, shortened: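 Rat liver microsomes (0.633 mg/mL protein in 0.1 M potassium phosphate pH 7.4 with EDTA) were incubated with test compound and NADPH regenerating agent for 15 min at 37 °C, against a time-0 control, in duplicate. Reactions were quenched with cold acetonitrile, centrifuged, and supernatants analyzed by LC-MS.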

[9] = target: 5-hydroxytryptamine receptor 4 (Homo sapiens, UniProt Q13639); experiment: Binding affinity to 5HT4 receptor
Sequence of 5-hydroxytryptamine receptor 4 (Q13639 whole entry): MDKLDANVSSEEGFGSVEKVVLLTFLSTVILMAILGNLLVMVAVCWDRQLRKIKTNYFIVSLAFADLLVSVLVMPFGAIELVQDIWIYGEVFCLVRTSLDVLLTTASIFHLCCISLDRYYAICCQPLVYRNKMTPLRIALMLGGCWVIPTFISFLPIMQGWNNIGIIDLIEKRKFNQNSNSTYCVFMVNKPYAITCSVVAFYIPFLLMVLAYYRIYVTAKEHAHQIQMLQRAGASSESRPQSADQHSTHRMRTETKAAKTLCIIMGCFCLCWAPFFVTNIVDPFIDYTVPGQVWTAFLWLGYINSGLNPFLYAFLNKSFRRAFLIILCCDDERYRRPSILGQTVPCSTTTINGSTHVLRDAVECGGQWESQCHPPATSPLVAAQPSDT
Procedure, shortened: (§1)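 Screened at 10 μM in a panel of about 70 receptor binding sites (Novascreen).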

[10] = target: T2, Alpha-2B adrenergic receptor (Homo sapiens, UniProt P18089); experiment: Binding affinity to adrenergic alpha2B receptor; procedure, shortened: as §1
T2 sequence (P18089 whole entry): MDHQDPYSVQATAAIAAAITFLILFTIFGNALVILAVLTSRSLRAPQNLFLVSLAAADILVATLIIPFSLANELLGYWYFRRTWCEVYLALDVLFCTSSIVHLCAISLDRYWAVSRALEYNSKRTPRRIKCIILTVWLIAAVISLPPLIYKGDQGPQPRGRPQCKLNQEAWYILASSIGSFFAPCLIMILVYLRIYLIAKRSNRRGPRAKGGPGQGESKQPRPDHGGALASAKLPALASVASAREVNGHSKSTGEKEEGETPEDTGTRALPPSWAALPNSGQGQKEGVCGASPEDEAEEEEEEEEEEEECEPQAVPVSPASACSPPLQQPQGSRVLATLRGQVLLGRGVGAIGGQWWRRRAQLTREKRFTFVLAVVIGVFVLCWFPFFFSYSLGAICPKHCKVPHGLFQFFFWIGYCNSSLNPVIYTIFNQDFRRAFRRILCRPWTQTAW

[11] = Half life in Han Wistar rat at 10 mg/kg, po and 2 mg/kg, iv; type: ADME, organism-based; details: in vivo
[12] = AUC (0 to infinity) in plasma of Han Wistar rat at 2 mg/kg, po; type: ADME, organism-based; set-up: time infinity, dose 2 mg/kg, route oral
[13] = Tmax in Long Evans rat at 3 mg/kg, po; type: ADME, organism-based; set-up: dose 3 mg/kg, route oral; details: in vivo
Procedure, shortened: (§2)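 Male Long Evans rats (6-8 weeks, 250-550 g) given a single 3 mg/kg oral dose as a solution in 2% Tween, 0.5% methocell in water. Plasma sampled over 6 h. Levels measured by LC-MS/MS after acetonitrile protein precipitation with internal standard; detection limit 1 ng/mL.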

[14] = AUC (last) in Long Evans rat at 3 mg/kg, po; type: ADME, organism-based; set-up: time 0 - last, dose 3 mg/kg, route oral; details: plasma; procedure, shortened: as §2
Rattus norvegicus [15] = experiment: Inhibition of MK-801-induced perceptual processing in po dosed Long Evans rat administered 60 mins prior to MK801 challenge measured after 1 hr by prepulse inhibition test; type: functional; details: read-out: MED
Procedure, shortened: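 Rat prepulse inhibition: test compound (1-30 mg/kg) given po 60 min and MK-801 (0.085 mg/kg) sc 10 min before testing. After 5 min at 64 dB background, 61 trials were run: 120 dB pulse alone or with a 69/74/79 dB prepulse 100 ms earlier. PPI = 100 - (prepulse/pulse startle × 100). Chronic arm: 3 mg/kg po daily for 14 days.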

[16] = target: T3, Alpha-2A adrenergic receptor (Homo sapiens, UniProt P08913); experiment: Binding affinity to adrenergic alpha2A receptor; procedure, shortened: as §1
T3 sequence (P08913 whole entry): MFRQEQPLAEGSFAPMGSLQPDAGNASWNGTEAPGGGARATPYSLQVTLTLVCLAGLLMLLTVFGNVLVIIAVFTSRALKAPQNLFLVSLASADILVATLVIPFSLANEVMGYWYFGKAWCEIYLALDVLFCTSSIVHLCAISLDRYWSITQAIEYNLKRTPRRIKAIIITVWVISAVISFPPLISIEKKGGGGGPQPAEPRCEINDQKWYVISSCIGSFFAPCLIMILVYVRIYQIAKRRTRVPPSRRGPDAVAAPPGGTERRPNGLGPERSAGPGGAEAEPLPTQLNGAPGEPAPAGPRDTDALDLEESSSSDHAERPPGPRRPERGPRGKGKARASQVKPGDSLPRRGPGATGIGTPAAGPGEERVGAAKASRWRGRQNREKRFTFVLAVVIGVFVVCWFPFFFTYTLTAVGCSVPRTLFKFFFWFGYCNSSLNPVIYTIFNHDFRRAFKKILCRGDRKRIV

Rattus norvegicus [17] = experiment: Cmax in Long Evans rat at 3 mg/kg, po; type: ADME, organism-based; set-up: dose 3 mg/kg, route oral; details: in vivo; procedure, shortened: as §2
Rattus norvegicus [18] = experiment: Inhibition of MK-801-induced cognitive function in po dosed Long Evans rat administered 60 mins prior to MK801 challenge measured after 1 hr by novel object recognition test; type: functional; details: read-out: MED
Procedure, shortened: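 NOR in rats: vehicle or test compound (0.3-30 mg/kg po) 60 min before the sample trial, and MK-801 (0.03 mg/kg ip) 30 min before. Sample trial was 5 min with two identical objects. Choice trial, 1 h later, was 5 min with one familiar and one novel object. N = 10 per group.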

[19] = target: Neuronal acetylcholine receptor; alpha4/beta2 (Homo sapiens, UniProt P17787+P43681); experiment: Agonist activity at alpha4beta2 nAChR; type: functional
Sequence of Neuronal acetylcholine receptor; alpha4/beta2 (P17787 whole entry): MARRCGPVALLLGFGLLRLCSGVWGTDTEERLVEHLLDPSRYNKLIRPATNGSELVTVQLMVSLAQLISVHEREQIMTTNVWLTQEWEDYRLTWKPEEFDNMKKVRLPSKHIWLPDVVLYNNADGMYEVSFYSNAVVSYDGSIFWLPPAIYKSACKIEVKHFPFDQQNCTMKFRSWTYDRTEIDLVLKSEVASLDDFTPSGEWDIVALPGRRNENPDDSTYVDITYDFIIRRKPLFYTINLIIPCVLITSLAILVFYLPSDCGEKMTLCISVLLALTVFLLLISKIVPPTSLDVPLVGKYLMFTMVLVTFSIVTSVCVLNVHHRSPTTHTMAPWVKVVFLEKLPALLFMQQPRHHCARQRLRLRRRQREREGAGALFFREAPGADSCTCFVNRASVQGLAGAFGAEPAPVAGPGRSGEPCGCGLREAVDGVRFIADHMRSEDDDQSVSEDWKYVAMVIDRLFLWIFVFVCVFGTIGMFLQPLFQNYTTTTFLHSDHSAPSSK
Sequence of Neuronal acetylcholine receptor; alpha4/beta2 (P43681 whole entry): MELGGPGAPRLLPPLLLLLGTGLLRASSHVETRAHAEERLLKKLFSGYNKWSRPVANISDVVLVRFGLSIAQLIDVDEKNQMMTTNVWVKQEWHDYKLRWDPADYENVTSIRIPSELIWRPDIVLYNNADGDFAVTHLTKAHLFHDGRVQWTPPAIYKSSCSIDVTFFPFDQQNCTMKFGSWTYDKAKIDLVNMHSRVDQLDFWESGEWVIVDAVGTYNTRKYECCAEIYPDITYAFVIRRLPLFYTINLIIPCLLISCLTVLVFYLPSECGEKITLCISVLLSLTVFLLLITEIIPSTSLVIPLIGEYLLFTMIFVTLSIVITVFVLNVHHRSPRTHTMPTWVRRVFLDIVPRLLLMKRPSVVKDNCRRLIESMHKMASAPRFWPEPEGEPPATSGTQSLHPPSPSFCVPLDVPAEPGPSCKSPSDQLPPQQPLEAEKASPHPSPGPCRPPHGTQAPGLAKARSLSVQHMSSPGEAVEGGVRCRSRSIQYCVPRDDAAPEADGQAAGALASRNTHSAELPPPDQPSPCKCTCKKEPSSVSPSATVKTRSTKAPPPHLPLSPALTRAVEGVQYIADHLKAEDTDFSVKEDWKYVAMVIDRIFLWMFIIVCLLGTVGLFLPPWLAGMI

[20] = Oral bioavailability in Han Wistar rat assessed as ratio of AUC (0 to infinity) at 10 mg/kg, po normalized to 2 mg/kg, iv; type: ADME, organism-based; details: in vivo
[21] = AUC (0 to infinity) in brain of Han Wistar rat at 2 mg/kg, po; type: ADME, organism-based; set-up: time infinity, dose 2 mg/kg, route oral
[22] = Ratio of drug level from brain to plasma in Han Wistar rat at 2 mg/kg, po; type: ADME, organism-based; set-up: dose 2 mg/kg, route oral; details: read-out: BPR
Procedure, shortened: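 Male Han Wistar rats received a single 2 mg/kg po dose. Ratio calculated from brain and plasma AUC0-inf.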

Sequence of CYP2C9 (P11712 whole entry): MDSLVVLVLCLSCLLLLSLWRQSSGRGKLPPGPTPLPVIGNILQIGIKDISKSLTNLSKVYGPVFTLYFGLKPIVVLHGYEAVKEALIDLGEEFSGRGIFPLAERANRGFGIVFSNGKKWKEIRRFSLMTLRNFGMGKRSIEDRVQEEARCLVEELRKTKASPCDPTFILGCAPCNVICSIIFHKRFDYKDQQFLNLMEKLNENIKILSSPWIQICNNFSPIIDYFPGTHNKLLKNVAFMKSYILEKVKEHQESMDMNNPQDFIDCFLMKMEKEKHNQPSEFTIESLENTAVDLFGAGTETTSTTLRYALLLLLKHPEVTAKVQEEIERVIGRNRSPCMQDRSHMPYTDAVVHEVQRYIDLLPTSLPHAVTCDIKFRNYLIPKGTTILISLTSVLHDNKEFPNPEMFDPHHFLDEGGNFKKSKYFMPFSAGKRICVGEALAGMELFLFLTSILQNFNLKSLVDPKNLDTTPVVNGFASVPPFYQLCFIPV

Structure (SMILES) | inhibition at 3 µM (CYP2C9) | IC50 [1] | remaining at 1 h (CYP3A4 [2]) | EC50 [3] | Ratio EC50 [4] | Ratio EC50 [5] | inhibition at 3 µM (CYP3A4 [6]) | solubility thermodynamic [7] | inhibition at 3 µM (CYP2D6) | further results
O=C(NCCCCN1CCCCC1)Nc1ccc(-c2ccccc2F)cc1 | -1% | 5700 nM | 88% | 130 nM | 1.2 | 8.2 | -17% | 95 µM (≈ 35.1 µg/mL) | – | –
COc1ccccc1-c1ccc(NC(=O)NCCCCN2CCCCC2)cn1 | 6% | > 30000 nM | 88% | 230 nM | 3.9 | > 30 | 8% | 174 µM (≈ 66.6 µg/mL) | 8% | –
O=C(CCCCN1CCCCC1)Nc1ccc(-c2cccnc2)cc1 | – | – | – | 350 nM | – | – | – | – | – | –
O=C(NCCCCN1CCOCC1)Nc1ccc(-c2cccnc2)cc1 | – | – | – | 490 nM | – | – | – | – | – | –
O=C(NCCCCN1CCCCC1)Nc1ccc(-c2ccccc2)nc1 | -4% | > 30000 nM | 100% | 120 nM | 10.1 | > 30 | -21% | 193 µM (≈ 68 µg/mL) | 6% | microsomal CLint [8]: 18 µL/min/mg
O=C(NCCCCN1CCCCC1)Nc1ccc(-c2cccnc2)cc1 | – | – | – | 120 nM | – | – | – | – | – | –
O=C(NCCCCN1CCCCC1)Nc1ccc(-c2ccccn2)cc1 | 0% | > 30000 nM | 97% | 130 nM | 5 | > 30 | -2% | 153 µM (≈ 53.9 µg/mL) | 15% | –
O=C(CCCCCN1CCCCC1)Nc1ccc(-c2cccnc2)cc1 | – | – | – | 890 nM | – | – | – | – | – | –
COc1ccccc1-c1ccc(NC(=O)NCCCCN2CCCCC2)cc1 | -2% | 7800 nM | 100% | 140 nM | 1.1 | 7.7 | 5% | 114 µM (≈ 43.5 µg/mL) | – | –
O=C(NCCCCN1CCCCC1)Nc1ccc(-c2ccc(F)cc2)cc1 | -16% | 5800 nM | 100% | – | 1.7 | 8 | -13% | 20 µM (≈ 7.39 µg/mL) | – | –
O=C(NCCCCN1CCCCC1)Nc1ccc(-c2ccccn2)nc1 | -3% | > 30000 nM | 100% | 390 nM | 9.88 | > 30 | 0% | 171 µM (≈ 60.4 µg/mL) | 22% | –
O=C(NCCCCN1CCCCC1)Nc1ccc(-c2ccccc2F)nc1 | -10% | > 30000 nM | 100% | 150 nM | 5.6 | > 30 | -3% | 196 µM (≈ 72.6 µg/mL) | – | –
O=C(NCCCCN1CCCCC1)Nc1ccc(-c2ccc(F)nc2)cc1 | -18% | > 30000 nM | 100% | 120 nM | 1.2 | > 30 | -22% | 158 µM (≈ 58.5 µg/mL) | – | –
O=C(NCCCCN1CCCCC1)Nc1ccc(-c2ccc(F)cc2)nc1 | -17% | > 30000 nM | 75% | – | – | – | 0% | 121 µM (≈ 44.8 µg/mL) | 19% | Ki [9]: 6000 nM; IC50 [10]: 35000 nM; half-life [11]: 3.5 h; AUC(0-inf) [12]: 768 ng·h/mL; Tmax [13]: 5.3 h; microsomal CLint [8]: < 5 µL/min/mg; AUC(0-t) [14]: 318 ng·h/mL; minimal effective dose (Rattus norvegicus [15]): 3 mg/kg; IC50 [16]: 7500 nM; Cmax (Rattus norvegicus [17]): 40 ng/mL; minimal effective dose (Rattus norvegicus [18]): 3 mg/kg; IC50 [19]: > 30000 nM; bioavailability [20]: 100%; AUC(0-inf) [21]: 215 ng·h/mL; Kp [22]: 0.3
O=C(NCCCCN1CCCCC1)Nc1ccc(-c2ccccc2)cc1 | 2% | 7900 nM | 100% | 260 nM | 2.8 | > 30 | – | 108 µM (≈ 38 µg/mL) | – | –
O=C(NCCCCN1CCCCC1)Nc1ccc(-c2ccc(F)nc2)nc1 | -10% | > 30000 nM | 100% | 530 nM | > 30 | > 30 | -19% | 205 µM (≈ 76.1 µg/mL) | 8% | –
